# In the library only some 1.9% were active in any assay of this set; here they are far more common.
# HIF activator = HIF pathway transcriptional activators, primary screen, cell-based, U2OS HRE-luciferase, luminescence | U2OS HRE-luciferase reporter; normalized: DMSO 0%, desferrioxamine 100% | activation, % at 7.5 µM (by protocol) | 300,000 tested, 0.32% active | AID 1910, 2009;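 active = mean activation of at least 10% of the iron chelator positive control signal, with at least half of replicates also reaching 10%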
# PP1 inh = PP1-alpha phosphatase inhibitors, primary screen, counter-screen for PP5 inhibitor project, biochemical, fluorescence, OMFP substrate, single point | Serine/threonine-protein phosphatase PP1-alpha catalytic subunit (Homo sapiens), P62136 | purified PP1alpha | inhibition, % at 6.7 µM | 320,000 tested, 0.9% active | AID 2235, 2010;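 active = inhibition above the mean inhibition of all tested compounds plus 3 SD, computed separately for each screening campaign, cut at about 15% in these data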
# PP5 primary = PP5 phosphatase inhibitors, primary screen, biochemical, fluorescence. Serine/threonine-protein phosphatase 5 (Homo sapiens), P53041. purified PP5c, OMFP substrate fluorescence. 320,000 tested, 0.18% active. inhibition, % at 6.7 µM;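 active = inhibition above the campaign's mean inhibition across all tested compounds plus 3 SD, cut at about 9.5% in these data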;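 also: 0% = DMSO only and 100% = 100 µM cantharidin control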
# Target sequence (P53041 whole entry, looked up): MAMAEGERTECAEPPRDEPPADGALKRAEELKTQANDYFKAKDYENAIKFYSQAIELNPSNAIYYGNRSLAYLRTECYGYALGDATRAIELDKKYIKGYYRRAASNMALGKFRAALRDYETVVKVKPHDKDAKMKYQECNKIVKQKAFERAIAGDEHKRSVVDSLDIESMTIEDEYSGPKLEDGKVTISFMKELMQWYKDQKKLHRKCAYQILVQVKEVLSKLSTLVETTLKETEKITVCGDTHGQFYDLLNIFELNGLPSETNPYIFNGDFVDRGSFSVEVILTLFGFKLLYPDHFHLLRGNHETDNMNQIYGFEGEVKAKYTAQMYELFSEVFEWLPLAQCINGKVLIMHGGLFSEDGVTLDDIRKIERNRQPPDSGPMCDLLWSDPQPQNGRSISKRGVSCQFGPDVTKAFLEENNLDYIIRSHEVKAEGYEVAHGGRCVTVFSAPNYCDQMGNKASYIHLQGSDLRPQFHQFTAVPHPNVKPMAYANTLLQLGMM
# FID counter = compounds displacing fluorescent DNA intercalator, primary screen, artefact control for HCV NS3 helicase inhibitor project, biochemical, FID fluorescence | 290,000 tested, 0.17% active | DNA fluorescent intercalator displacement | inhibition, % at 7.9 µM; in the data active = inhibition above about 37%;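 also: 0% = vehicle and 100% = reference compound; higher means more ethidium bromide displaced from hairpin DNA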
# HCV NS3 hel inh = inhibitors of HCV NS3 helicase, primary screen, biochemical, Cy5 molecular beacon fluorescence | Hepatitis C virus NS3 helicase | NS3 helicase DNA unwinding | inhibition, % at 10.9 µM | 290,000 tested, 0.56% active | AID 1800, 2009;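 active = inhibition above the mean of all tested compounds plus 3 SD, set per campaign, cut at about 35% in these data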;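 also: 0% = DMSO wells and 100% = thioflavine S control wells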
#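 Measured by: Cy5 fluorescence, 0 and 60 min reads / Assay system: NS3 helicase fragment of HCV / Control set: low DMSO, high thioflavine S at 110 µM / Times: 1 h reaction at 25 °C, ATP-initiated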
# PP5 inh confirm = PP5 phosphatase inhibitors, confirmation, biochemical, fluorescence, human; shares compounds with PP5 primary; Purified PP5, fluorogenic phosphatase substrate; inhibition, % at 6.7 µM; 460 tested, 22% active; AID 2331, 2010; in the data active = inhibition above about 9.5%
# PP1 inh counter = PP1 phosphatase inhibitors, counter-screen for PP5 inhibitor project, biochemical, fluorescence, triplicate. shares compounds with PP5 primary. PP1 enzyme, fluorescent phosphatase substrate. inhibition, % at 6.7 µM. 460 tested, 4% active. AID 2355, 2010; in the data active = inhibition above about 16%
# * marks the source's active call; other numbers are inactive results; . = not tested or not shown.
SMILES,HIF activator,PP1 inh,PP5 primary,FID counter,HCV NS3 hel inh,PP5 inh confirm,PP1 inh counter
C#CCOCCOCCOCCNc1nc(N2CCN(C(=O)C([C@@H](C)CC)n3cc(C(N)CO)nn3)CC2)nc(N2CCN(C(=O)[C@H](CCC(=O)O)n3cc(C(N)Cc4ccc(O)cc4)nn3)CC2)n1 (stereo not given in full),0,.,.,.,.,.,.
C/C(=N/NC(=O)c1sc(=S)n(C)c1C)c1ccccc1,0,-5,4,7,3,.,.
CCSc1nnc(NC(=O)CSc2nc3c(c(=O)n2-c2ccccc2)SCC3)s1,.,-4,12*,-3,-1,-4,-2
COC(=O)CCC(=O)OC1(C)C(=O)C=C2C=C(C3CC3)N(CCCOC(C)C)C=C2C1=O (stereo not given),0,5,10*,.,.,35*,11
O=C(Nc1ccn(Cc2c(F)c(F)cc(F)c2F)n1)c1ccc(COc2ccc(Cl)cc2Cl)o1,-1,7,9.8*,1,1,1,2
COc1ccc(OC)c(S(=O)(=O)N2CCC(C(=O)NC3CC3)CC2)c1,-26,-1,-5,-4,14,.,.
Cc1cccc(NC(=O)C2CCN(S(C)(=O)=O)CC2)c1C,0,-1,11*,-2,1,-8,-6
CC(NC(=O)CN(C)Cc1nc2ccccc2c(=O)[nH]1)c1ccccc1 (stereo not given),0,-6,3,-9,1,.,.
Cc1nn(C2CCS(=O)(=O)C2)c(C)c1CN(C)C(=O)c1ccccc1 (stereo not given),.,-4,1,.,.,.,.
Cc1[nH]c2ccccc2c1C(C#N)(C#N)C1C(=O)c2ccccc2C1=O,1,7,21*,-4,7,8,1
COc1ccccc1NC(=O)Nc1nc(CC(=O)Nc2ccc(F)c(F)c2)cs1,1,-1,9.9*,.,.,3,2
COC(=O)CCC(=O)OC1(C)C(=O)C=C2C=C(C3CC3)N(CCCCO)C=C2C1=O (stereo not given),0,7,14*,.,.,34*,2
Cn1cccc1CC(=O)NNC(=O)Nc1ccc(F)cc1,0,4,1,-12,12,.,.
Oc1ccc(/C=N\Nc2cc(N3CCOCC3)nc(N3CCOCC3)n2)c(O)c1,1,0,14*,-17,-2,36*,0
Cc1cccc(N(C)C(=O)C2CCCN2S(=O)(=O)c2cccc3nsnc23)c1 (stereo not given),0,-3,1,-19,5,.,.
COc1cc(NS(=O)(=O)c2ccc3c(c2)C(C)(C)C(=O)N3C)cc(OC)c1,0,11,2,-16,21,.,.
COc1ccc(-c2nc3c(c(=O)[nH]c(=O)n3Cc3ccccc3)n2C)cc1,0,-5,-7,-3,-1,.,.
CCc1ccc(C(=O)c2oc3nc(C)cc(C)c3c2N)cc1,0,-1,4,-1,-1,.,.
CCCCC1=NN(C(=O)c2cocc2C)C(O)(C(F)(F)F)C1 (stereo not given),0,-1,13*,-4,1,-3,-4
COc1ccc(C(=O)Nc2ccc(S(=O)(=O)NC(C)=O)cc2)cc1,0,-1,12*,-6,11,-7,-5
Cc1ccc(NC(=S)Nc2nc(CC(=O)Nc3ccccc3)cs2)cc1,2,10,10*,-2,0,-6,2
O=C(C[n+]1cc(-c2ccc(F)cc2)n2c1CCC2)Nc1nc(-c2ccc(F)cc2)cs1,0,13,4,19,-63,.,.
CC(C)C[C@H](NC(=O)c1nc[nH]c1C(=O)N[C@@H](CCCCNC(=O)OC(C)(C)C)C(=O)OC(C)(C)C)C(=O)OC(C)(C)C,0,11,14*,.,.,9,11
O=C(O)/C=C/c1ccc(S(=O)(=O)Nc2ccccc2C(=O)Nc2ccc(F)cc2)cc1,-22,0,-1,-15,4,.,.
O=[N+]([O-])c1ccc(Cl)c(-c2ccc(/C=N/c3c(-c4ccco4)nc4ccccn34)o2)c1,0,-2,-2,8,23,.,.
SMILES,HIF activator,PP1 inh,PP5 primary,FID counter,HCV NS3 hel inh,PP5 inh confirm,PP1 inh counter
CCc1cc2c3c([nH]c2cc1S(=O)(=O)NCCCOC)CC(C)(C)CC3=O,0,-3,-2,-27,-11,.,.
CC(=O)N(CN1C(=O)c2ccc([N+](=O)[O-])cc2C1=O)c1cccc(C(=O)O)c1,0,0,23*,3,4,-2,-4
CCOC(=O)Cn1c(-c2ccccc2)nc2ccccc2c1=O,0,-4,11*,-14,-8,-2,-2
Cc1ccc(C(=O)OCC(=O)NC2CCCC(C)C2C)cc1S(=O)(=O)N1CCCCC1 (stereo not given),.,1,0,.,.,.,.
FC(F)(F)c1ccc(CN2C[C@@H]3C(c4ccc(C(F)(F)F)cc4)C4(c5cccnc5)CC3(C4)[C@H]2c2ccccc2)cc1 (stereo not given in full),-1,1,2,.,.,.,.
COC(=O)CCC(=O)OC1(C)C(=O)C=C2C=C(C3CC3)N(c3ccccc3)C=C2C1=O (stereo not given),0,-1,11*,.,.,30*,10
O=C(Nc1cc(C(F)(F)F)cc(C(F)(F)F)c1)c1ccc(Cn2cc(C(F)(F)F)ccc2=O)cc1,-1,3,11*,2,11,11*,1
Cc1nn(Cc2c(F)c(F)c(F)c(F)c2F)c(C)c1NC(=O)c1ccc(COc2ccc(Cl)cc2Cl)o1,0,10,10*,-36,-40,3,2
Cc1ccc(/C(O)=C2\C(=O)C(=O)N(C)C2c2ccc(Br)cc2)cc1 (stereo not given),-1,6,10*,-39,9,-7,-2
CN(C)c1ccc(C(=O)c2ccccc2)cc1,2,0,0,0,6,.,.
COCCOC(=O)c1c(C)oc2ccc(OC(=O)c3cccs3)cc12,0,-1,10*,-26,-6,-3,-3
C=CCn1c(O)c(N=Nc2ccccc2O)c2ccccc21,.,7,6,.,.,.,.
CC(C)(CO)NC12CC3CC(CC(C3)C1)C2,0,-13,11*,6,13,-2,-4
O=C(COC(=O)Cn1[nH]c(=O)c2ccccc2c1=O)NNC(=O)c1ccc(Br)cc1,.,-2,2,.,.,.,.
CCCn1c(=O)c(C(=O)NNS(=O)(=O)c2ccc(C)cc2)c(O)c2ccccc21,-1,7,2,-9,-1,.,.
O=C(O)c1ccc(N=Nc2c(O)[nH]c3ccc(Br)cc23)cc1,6,-2,3,-4,11,.,.
CCCNC(=O)c1cn(CC)c2cc(N3CCN(C)CC3)c(F)cc2c1=O,0,-1,2,16,2,.,.

# Screening results deposited in PubChem by several laboratories.
